Source: PubChem BioAssay
PTEN del growth – growth suppressors of cells with PTEN tumor suppressor deletion; HCT116 PTEN-null viability, CellTiter-Glo, 60 h; active compounds read low; viability, % at 10 µM; 1.2% of 140,000 active; AID 827;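 active means viability at or below a set limit, 4 SD under the median of all tested compounds, cut at about 3.7% in these data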;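 further: PTEN knockout HCT116 line with beta catenin targeted HCT116 as companion control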
HUVEC inhibit – blocks proliferation of human endothelial cells; HUVEC proliferation, CellTiter-Glo luminescence, 72 h; active compounds read low; viability, % at 10 µM (by protocol); 1.1% of 86,000 active;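 active means viability at or below 30%; inactive means viability above 30%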
Lung fibro prol – blocks proliferation of human lung fibroblasts; 1.1% of 85,000 active; viability, % at 10 µM; AID 719; LL 47 human lung fibroblast viability, ATP luminescence; active compounds read low;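 active means viability at or below 50% in the single dose screen; inactive means viability above 50%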;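 further: compound exposure lasted 72 h before the ATP readout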
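Signal: luminescent ATP detection, CellTiter-Glo; assay system: LL 47 human lung fibroblasts; input: 1,150 cells/well; incubation: overnight cell rest, 72 h compound treatment at 37 °C; measure: % viability versus median cells-only luminescence; medium: IMEM growth medium with 15% fetal bovine serum; dosing: compound addition at 0.1% DMSO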
H69AR growth 86K – growth inhibitors of human H69AR lung tumor cells | H69AR lung tumor viability, ATP luminescence, 72 h; active compounds read low | viability, % at 10 µM | 6% of 85,000 active | AID 598;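 active means viability at or below 40%; inactive means viability above 40%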;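 further: multidrug resistant small cell line overexpressing MRP-1 efflux transporter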
bCat KO growth – beta-catenin-lacking colon tumor cell growth suppression; AID 818; 1.5% of 140,000 active; viability, % at 10 µM; HCT116 beta-catenin knockout viability, CellTiter-Glo, 60 h; active compounds read low;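 active means viability at or under a set limit, the compound median less 4 SD, cut at about 6% in these data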
Numbers stand for hits; 0 = inactive; - = not tested or not shown. Only a selection was taken, and hits are over-represented in it overall.

SMILES | PTEN del growth | HUVEC inhibit | Lung fibro prol | H69AR growth 86K | bCat KO growth
CCOc1ccc(NS(=O)(=O)c2ccc(OCC)c3ncccc23)cc1 | 0 | 0 | 0 | 16 | 0
O=C(CSc1nnc(-c2cccs2)n1-c1ccccc1)Nc1ccccc1 | 0 | 0 | 41 | 0 | 0
COc1ccccc1OCC(=O)NC1CCCCCC1 | 0 | 0 | 0 | 0 | 0
O=C(c1ccc(S(=O)(=O)N2CCC(c3nc4ccccc4[nH]3)CC2)cc1)N1CCOCC1 | 0 | 0 | 0 | 0 | 0
Cn1cc([N+](=O)[O-])c(C(=O)N/N=C/c2ccc([N+](=O)[O-])cc2)n1 | 0 | - | - | - | 0
CCCCOC(=O)C1=C(C)NC2=C(C(=O)CCC2)C1c1cc(OC)ccc1OC (stereo not given) | 0 | 0 | 0 | 0 | 0
CCOC(=O)Nc1ccc2c(c1)N(C(=O)N1CCN(C)CC1)c1ccccc1S2 | 0 | 0 | 0 | 0 | 0
Nc1ccc(-c2cc(-c3ccc(N)cc3)nc(-c3ccccc3)n2)cc1 | 0 | - | - | - | 0
COc1ccc(N2CCN(CC(O)COc3ccc4c(c3)CCC4)CC2)cc1 (stereo not given) | 0 | 0 | 0 | 0 | 0
Cc1ccc(S(=O)(=O)Cn2nnnc2CN2CCCC3(CCCCC3)C2)cc1 | 0 | 0 | 0 | 0 | 0
Cn1cc(Cl)c(C(=O)Nc2cnn(Cc3ccc(F)cc3)c2)n1 | 0 | - | - | - | 0
Cc1cc(C)cc(OCC(O)CN2C(=O)NC(C)(C)C2=O)c1 (stereo not given) | 0 | 0 | 0 | 0 | 0
O=C(CNc1ccccc1)N/N=C/c1ccc([N+](=O)[O-])o1 | 0 | - | - | - | 2.6
O=C(CSc1nnc(Cc2cccs2)n1C1CCCCC1)N1CCCc2ccccc21 | 0 | 0 | 0 | 34.5 | 0
Cc1cc(C)cc(NC(=O)c2snc3c(=O)[nH]cnc23)c1 | 0 | - | - | - | 0
O=C(c1ccc(COc2c(F)c(F)c(F)c(F)c2F)o1)N1CCN(Cc2ccc3c(c2)OCO3)CC1 | 0 | 0 | 0 | 28 | 0
N#Cc1c(N)oc(-c2ccco2)c1-c1ccco1 | 0 | 0 | 0 | 0 | 5.9
O=C(Nc1ccc(CN2CCOCC2)cc1)c1cc2ccccc2o1 | 0 | 0 | 0 | 0 | 0
Cc1ccc(-n2c(Cc3cccs3)nnc2SCC(=O)Nc2ccc(F)c(F)c2)cc1 | 0 | 0 | 4.0 | 0 | 0
O=C(COc1ccc2ccccc2c1Br)NC(=S)Nc1cccc(CO)c1 | 0 | - | - | - | 0
COCCn1nnnc1C(C(C)C)N(Cc1cccnc1)Cc1cc2cc(OC)ccc2[nH]c1=O (stereo not given) | 0 | 0 | 0 | 0 | 0
COc1ccc2c(c1)c(=O)oc1cc(OCC(=O)NC3CC3)ccc12 | 0 | 0 | 0 | 35.5 | 3.8
CCOC(=O)Cn1c(=O)oc2cc(S(=O)(=O)Nc3ccc(N(CC)CC)cc3C)ccc21 | 0 | 2.4 | 6.0 | 0 | 0
CC(C)(C)c1ccc(C(=O)CCCSC2=C(C#N)C(c3ccco3)C3=C(CCCC3=O)N2)cc1 (stereo not given) | 0 | 0 | 0 | 0 | 0
Cc1nn(Cc2cccc(C(=O)N3CCCC(C)C3)c2)c(C)c1[N+](=O)[O-] (stereo not given) | 0 | - | - | - | 0
SMILES | PTEN del growth | HUVEC inhibit | Lung fibro prol | H69AR growth 86K | bCat KO growth
O=C(Nc1ccc(-c2noc(CCc3ccccc3)n2)cc1)c1ccco1 | 0 | 0 | 0 | 0 | 0
CCOC(=O)c1cnn(-c2ncnc3c2cnn3Cc2ccccc2)c1N | - | 20.1 | 0 | 25.7 | -
O=C(N/N=C/c1ccc([N+](=O)[O-])o1)c1ccc(O)cc1 | 0 | - | - | - | 3.2
COc1ccc(-c2ncncc2-c2csc(C)n2)c(O)c1OC | 0 | 0 | 0 | 0 | 0
CCOC(=O)c1ccc(NS(=O)(=O)c2cnc[nH]2)cc1 | 0 | 0 | 0 | 0 | 0
Cc1ccc(S(=O)(=O)Nc2cccc3ncccc23)s1 | 1.5 | - | - | - | 1.5
CN(C)CCCOc1ccc(C(C)(C)c2ccccc2)cc1 | 0 | 0 | 0 | 27.7 | 0
Cc1ccc(C)c(Cc2c(C)nc3c(C(=O)NCc4ccc5c(c4)OCO5)cnn3c2C)c1 | 0 | 0 | 0 | 0 | 0
Cc1ccsc1C(=O)Nc1cc(C(C)(C)C)nn1-c1ccccc1 | 0 | - | - | - | 0
CC(C)c1ccc2c(c1)C(c1ccc(N3CCOCC3)cc1)=NNC(c1cccs1)=N2 | 0 | - | - | - | 0
Cc1nc(-c2ccc(O)c(O)c2)cs1 | 0 | 0 | 0 | 0 | 0
OCCNc1ncnc2c1c(-c1ccccc1)c(-c1ccccc1)n2Cc1ccco1 | 0 | - | - | - | 0
O=C(CSc1ccc(Cl)cc1)Nc1cccc(-c2nc3ccccc3[nH]2)c1 | 0 | - | - | - | 0
Oc1ccc(-c2csc(-c3ccccc3)n2)cc1O | 0 | 29 | 0 | 20 | 0
Cc1csc(NC(=O)CSc2nnc3c4ccccc4nc(C(C)(C)C)n23)n1 | 0 | - | - | - | 0
COc1cccc(-n2nnc3c(=O)n(CC(=O)N4CCC(Cc5ccccc5)CC4)cnc32)c1 | 0 | 0 | 0 | 30 | 0
CCC(C)(C)NC(=O)C(c1ccco1)N(C(=O)CNC(=O)c1cccs1)c1cccnc1 (stereo not given) | 0 | 0 | 0 | 0 | 0
Cc1nn(Cc2cccc(C(=O)NC34CC5CC(CC(C5)C3)C4)c2)c(C)c1Br | 0 | 29.4 | 0 | 0 | 0
COc1ccc(Nc2oc(COc3ccccc3F)nc2C#N)cc1 | 0 | 0 | 0 | 5.4 | 0
COc1ccccc1-c1nnc2n1N=C(c1ccc(O)c(O)c1)CS2 | 0 | 0 | 37.5 | 21.4 | 0
O=C(NC(Nc1ncc(S(=O)(=O)c2ccc([N+](=O)[O-])cc2)s1)(C(F)(F)F)C(F)(F)F)c1ccc(Cl)cc1 | 3.1 | - | - | - | 2.6
Cc1ccc(Cn2c(SCC(=O)Nc3cc(C)on3)nc3ccccc3c2=O)cc1 | 0 | 0 | 36 | 17 | 0
N/C(=N\c1nc2ccccc2o1)NC(=O)c1ccccc1NC(=O)c1ccccc1 | 0 | 0 | 0 | 27 | 0
Nc1nonc1-c1nc2ccccc2n1Cc1ccccc1 | 0 | 0 | 0 | 17.4 | 0
COc1ccccc1Nc1ccc(S(=O)(=O)N2CCCCC2)cc1[N+](=O)[O-] | 0 | - | - | - | 0
SMILES | PTEN del growth | HUVEC inhibit | Lung fibro prol | H69AR growth 86K | bCat KO growth
CN1C(=S)SC(N2OC3C(=O)N(c4ccccc4)C(=O)C3C2c2ccc(Cl)cc2)C1(C)C (stereo not given) | 0 | - | - | - | 0
Cc1ccc(-c2noc(C3CCCN(S(=O)(=O)c4ccc5ccccc5c4)C3)n2)o1 (stereo not given) | 0 | 0 | 0 | 0 | 0
CCOC(=O)c1cn(Cc2c(C)c(C)c(C)c(C)c2C)nn1 | 0 | - | - | - | 0
O=C1CN(C(=O)COc2cccc(F)c2)c2ccccc2N1 | 0 | - | - | - | 0
CCOC(=O)c1c(C)[nH]c(C(=O)Cn2nnc(-c3ccccc3)n2)c1C | 0 | 0 | 0 | 0 | 0
CCCCCCCCCCCCCCCC[n+]1cccc(C(=O)N(CC)CC)c1 | 1.5 | - | - | - | 1.5
CCC(=O)N1CCc2cc(S(=O)(=O)CCC(=O)Nc3nc(C)cs3)ccc21 | 0 | 0 | 0 | 1.8 | 0
N#C/C(=C\c1ccc(OCc2ccccc2)cc1)C(=O)Nc1nc2c(s1)CCN(Cc1ccccc1)C2 | 0 | 13 | 17 | 22 | 0
